Data as given in ChEMBL document CHEMBL1781886, “Monoterpenoid indole alkaloids from Gardneria ovata” (J Nat Prod, 2011).

How the values were obtained:
Assay type in all cases: functional, cell-based
SMMC-7721 = assay: Cytotoxicity against human SMMC7721 cells by MTT assay
In short: (§1)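 MTT viability read-out on five human cancer lines tested in parallel: breast MCF-7, hepatocellular SMMC-7721, myeloid leukemia HL-60, colon SW480 and lung A-549. IC50 derived by the Reed and Muench method.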

HL-60 = assay: Cytotoxicity against human HL60 cells by MTT assay; in short: as §1
A549 = assay: Cytotoxicity against human A549 cells by MTT assay; in short: as §1
MCF7 = assay: Cytotoxicity against human MCF7 cells by MTT assay; in short: as §1
SW480 = assay: Cytotoxicity against human SW480 cells by MTT assay; in short: as §1

Measured: IC50

COC/C=C1\CN2[C@H]3C[C@@H]1[C@@H]1COC4=Nc5cc6c(c(O[C@@H]7O[C@H](CO)[C@@H](O)[C@H](O)[C@H]7O)c5[C@@]43C[C@@H]12)OCO6
> 40 µM: SMMC-7721 | HL-60 | A549 | MCF7 | SW480

COc1cc(OC)c2c(c1)[C@@]13C[C@H]4[C@@H](COC1=N2)[C@H]1C[C@@H]3N4C/C1=C\CO
> 40 µM: SMMC-7721 | HL-60 | A549 | MCF7 | SW480

COc1c2c(cc3c1[C@@]14C[C@H]5[C@@H](COC1=N3)[C@H]1C[C@@H]4N5C/C1=C\CO)OCO2
> 40 µM: SMMC-7721 | HL-60 | A549 | MCF7 | SW480

C/C=C1/C[N+]2([O-])[C@H]3C[C@@]45C(=Nc6cc7c(c(OC)c64)OCO7)OC[C@H]3[C@H]1C[C@@H]52
> 40 µM: SMMC-7721 | HL-60 | A549 | MCF7 | SW480

C/C=C1/C[N+]2([O-])CC[C@]34C=C(CO)[C@H]1C[C@@]32Nc1ccccc14 (stereo not given in full)
> 40 µM: SMMC-7721 | HL-60 | A549 | MCF7 | SW480

C/C=C1/CN2[C@H]3C[C@@H]1[C@@H]1COC4=Nc5c(OC)cc(OC)cc5[C@@]43C[C@@H]12
> 40 µM: SMMC-7721 | HL-60 | A549 | MCF7 | SW480

C/C=C1/CN2[C@H]3C[C@@H]1[C@@H]1COC4=Nc5c(cc(OC)c(OC)c5OC)[C@@]43C[C@@H]12
> 40 µM: SMMC-7721 | HL-60 | A549 | MCF7 | SW480

COC/C=C1\C[N+]2([O-])[C@H]3C[C@@]45C(=Nc6cc7c(c(OC)c64)OCO7)OC[C@H]3[C@H]1C[C@@H]52
> 40 µM: SMMC-7721 | HL-60 | A549 | MCF7 | SW480
